Source: ChEMBL document CHEMBL4610127, “Novel Autotaxin Inhibitor for the Treatment of Idiopathic Pulmonary Fibrosis: A Clinical Candidate Discovered Using DNA-Encoded Chemistry” (J Med Chem, 2020)
The source made the active and inactive calls. The rule behind the calls is not given here.

Tests used:
[1] = Half life in mouse at 10 mg/kg, po; type: ADME, organism-based; details: in vivo
[2] = Half life in dog at 1 mg/kg, iv; type: ADME, organism-based, Canis lupus familiaris; details: in vivo
[3] = Half life in rat at 5 mg/kg, po; type: ADME, organism-based; details: in vivo
[4] = Volume of distribution at steady state in dog at 1 mg/kg, iv; type: ADME, organism-based, Canis lupus familiaris; details: in vivo, read-out: Vdss
[5] = Half life in human liver microsomes; type: ADME, Microsome
[6] = Half life in dog at 1 mg/kg, po; type: ADME, organism-based, Canis lupus familiaris; details: in vivo
[7] = Oral bioavailability in mouse at 10 mg/kg; type: ADME, organism-based; details: in vivo
Cytochrome P450 2D6 = Cytochrome P450 2D6 (Homo sapiens, UniProt P10635); assay: Inhibition of CYP2D6 (unknown origin); type: ADME
Cytochrome P450 2D6, sequence (P10635 whole entry): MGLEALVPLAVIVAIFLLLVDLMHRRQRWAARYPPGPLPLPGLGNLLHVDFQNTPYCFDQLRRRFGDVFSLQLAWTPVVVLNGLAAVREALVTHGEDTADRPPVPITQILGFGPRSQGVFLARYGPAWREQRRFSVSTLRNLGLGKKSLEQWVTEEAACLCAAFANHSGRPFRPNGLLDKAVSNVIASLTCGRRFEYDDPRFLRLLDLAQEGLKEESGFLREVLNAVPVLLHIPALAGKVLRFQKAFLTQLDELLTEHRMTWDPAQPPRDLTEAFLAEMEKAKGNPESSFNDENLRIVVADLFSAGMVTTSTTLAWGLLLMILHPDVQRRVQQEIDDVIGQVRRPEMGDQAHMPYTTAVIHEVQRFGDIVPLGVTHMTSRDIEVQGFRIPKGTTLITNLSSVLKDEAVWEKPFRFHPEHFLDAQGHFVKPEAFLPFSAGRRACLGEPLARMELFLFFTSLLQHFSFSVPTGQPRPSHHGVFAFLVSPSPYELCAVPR

[8] = molecular target: Lysophosphatidic acid receptor 1 (Homo sapiens, UniProt Q92633); assay: Inhibition of LPAR1 (unknown origin)
Lysophosphatidic acid receptor 1, sequence (Q92633 whole entry): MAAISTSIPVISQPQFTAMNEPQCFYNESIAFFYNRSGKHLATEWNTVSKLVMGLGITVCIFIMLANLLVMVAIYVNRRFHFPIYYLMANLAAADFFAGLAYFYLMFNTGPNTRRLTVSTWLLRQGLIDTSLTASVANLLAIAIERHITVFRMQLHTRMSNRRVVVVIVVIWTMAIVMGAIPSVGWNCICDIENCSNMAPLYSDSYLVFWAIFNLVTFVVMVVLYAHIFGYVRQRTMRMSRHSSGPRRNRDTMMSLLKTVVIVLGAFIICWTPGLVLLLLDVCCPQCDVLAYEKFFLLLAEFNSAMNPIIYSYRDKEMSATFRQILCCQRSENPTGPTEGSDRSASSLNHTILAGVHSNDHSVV

[9] = Cmax in dog at 1 mg/kg, po; type: ADME, organism-based, Canis lupus familiaris; set-up: dose 1 mg/kg, route oral; details: in vivo
Mus musculus [10] = assay: Anti-fibrotic activity in C57BL/6 mouse model of bleomycin-induced lung fibrosis assessed as reduction in hydroxyproline levels at 30 mg/kg, po BID for 21 days dosed 7 days after bleomycin treatment; type: functional, organism-based
Method in brief: (§1)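 Mice given oral BID doses (30, 100 or 300 mg/kg) starting seven days after bleomycin. Killed 21 days after bleomycin; lung fibrosis scored by hydroxyproline in one group. GLPG1690 at 30 and 100 mg/kg BID as control. Medians and p-values against bleomycin + vehicle.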

[11] = Protein binding in rat plasma; type: ADME, cell-free; details: read-out: PPB (converted)
[12] = molecular target: T1, Lysophosphatidic acid receptor 3 (Homo sapiens, UniProt Q9UBY5); assay: Inhibition of LPAR3 (unknown origin)
T1 sequence (Q9UBY5 whole entry): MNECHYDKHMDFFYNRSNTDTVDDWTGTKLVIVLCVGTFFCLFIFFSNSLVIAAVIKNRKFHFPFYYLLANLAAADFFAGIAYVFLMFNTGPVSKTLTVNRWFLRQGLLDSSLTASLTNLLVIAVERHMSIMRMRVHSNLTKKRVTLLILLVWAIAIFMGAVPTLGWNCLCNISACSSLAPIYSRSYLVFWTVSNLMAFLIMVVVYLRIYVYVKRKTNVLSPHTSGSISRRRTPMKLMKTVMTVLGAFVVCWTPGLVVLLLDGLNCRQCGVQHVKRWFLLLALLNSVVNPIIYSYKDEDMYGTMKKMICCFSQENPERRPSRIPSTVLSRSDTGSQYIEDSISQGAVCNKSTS

[13] = AUClast in mouse at 10 mg/kg, po; type: ADME, organism-based; set-up: dose 10 mg/kg, time 0 - last, route oral; details: in vivo
Mus musculus [14] = assay: Anti-fibrotic activity in C57BL/6 mouse model of bleomycin-induced lung fibrosis assessed as reduction in hydroxyproline levels at 30 to 300 mg/kg, po BID dosed until day 21 starting one day prior to bleomycin treatment; type: functional; details: C57BL/6, po, read-out: MED
Method in brief: (§2)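 Mice given oral BID doses (30, 100 or 300 mg/kg) starting one day before bleomycin. Killed 21 days after bleomycin; lung fibrosis scored by hydroxyproline in one group. GLPG1690 at 30 and 100 mg/kg BID as control. Hydroxyproline plotted per mouse; medians and p-values against bleomycin + vehicle.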

Cytochrome P450 2C9 = Cytochrome P450 2C9 (Homo sapiens, UniProt P11712); assay: Inhibition of CYP2C9 (unknown origin); type: ADME
Cytochrome P450 2C9, sequence (P11712 whole entry): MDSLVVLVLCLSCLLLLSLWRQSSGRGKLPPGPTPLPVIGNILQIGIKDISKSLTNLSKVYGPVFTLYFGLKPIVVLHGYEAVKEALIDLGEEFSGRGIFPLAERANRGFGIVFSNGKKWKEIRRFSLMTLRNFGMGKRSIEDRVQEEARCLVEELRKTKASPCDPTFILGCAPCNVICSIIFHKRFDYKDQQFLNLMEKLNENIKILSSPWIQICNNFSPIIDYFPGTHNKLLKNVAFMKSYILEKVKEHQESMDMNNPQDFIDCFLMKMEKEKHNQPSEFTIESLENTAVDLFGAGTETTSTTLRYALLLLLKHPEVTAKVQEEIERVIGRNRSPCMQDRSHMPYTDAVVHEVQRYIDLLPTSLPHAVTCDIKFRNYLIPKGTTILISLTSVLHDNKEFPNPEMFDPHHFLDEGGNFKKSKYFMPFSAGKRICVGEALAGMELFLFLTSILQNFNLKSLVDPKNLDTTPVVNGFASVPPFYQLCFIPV

[15] = molecular target: T2, Voltage-gated inwardly rectifying potassium channel KCNH2 (Homo sapiens, UniProt Q12809); assay: Inhibition of human ERG by GLP based assay
T2 sequence (Q12809 whole entry): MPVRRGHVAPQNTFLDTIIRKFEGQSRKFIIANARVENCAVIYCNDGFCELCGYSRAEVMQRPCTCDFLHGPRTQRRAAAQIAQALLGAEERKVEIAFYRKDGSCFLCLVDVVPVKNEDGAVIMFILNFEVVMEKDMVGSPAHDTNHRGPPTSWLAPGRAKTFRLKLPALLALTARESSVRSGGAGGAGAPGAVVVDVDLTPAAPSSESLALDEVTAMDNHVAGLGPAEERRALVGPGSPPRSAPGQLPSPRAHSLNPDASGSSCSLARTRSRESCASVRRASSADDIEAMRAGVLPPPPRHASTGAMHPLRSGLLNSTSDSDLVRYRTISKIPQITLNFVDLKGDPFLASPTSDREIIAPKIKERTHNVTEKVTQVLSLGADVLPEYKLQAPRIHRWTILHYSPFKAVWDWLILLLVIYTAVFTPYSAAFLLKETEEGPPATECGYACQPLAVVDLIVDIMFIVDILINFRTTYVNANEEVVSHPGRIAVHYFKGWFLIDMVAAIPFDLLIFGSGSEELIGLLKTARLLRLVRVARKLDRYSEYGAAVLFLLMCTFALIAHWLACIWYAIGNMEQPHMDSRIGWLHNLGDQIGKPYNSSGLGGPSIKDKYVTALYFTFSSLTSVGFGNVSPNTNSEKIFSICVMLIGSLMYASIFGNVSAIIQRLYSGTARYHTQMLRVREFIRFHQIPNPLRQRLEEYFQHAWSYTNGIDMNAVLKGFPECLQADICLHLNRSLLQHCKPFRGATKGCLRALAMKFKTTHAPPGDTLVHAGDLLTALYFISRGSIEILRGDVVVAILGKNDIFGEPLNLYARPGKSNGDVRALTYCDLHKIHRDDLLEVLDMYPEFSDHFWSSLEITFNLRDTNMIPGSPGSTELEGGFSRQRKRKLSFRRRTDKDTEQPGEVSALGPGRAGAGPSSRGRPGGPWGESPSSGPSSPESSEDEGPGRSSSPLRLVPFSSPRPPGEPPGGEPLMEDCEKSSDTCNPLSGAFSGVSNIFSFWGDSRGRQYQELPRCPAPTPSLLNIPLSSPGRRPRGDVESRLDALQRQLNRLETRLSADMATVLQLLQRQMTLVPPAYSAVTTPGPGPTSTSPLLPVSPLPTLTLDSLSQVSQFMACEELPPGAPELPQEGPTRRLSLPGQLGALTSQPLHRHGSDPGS

Autotaxin = Autotaxin (Homo sapiens, UniProt Q13822); assay: Potency index, ratio of IC50 for GLPG1690 to IC50 for test compound for inhibition of autotaxin in human plasma assessed as reduction in LPA (18:2) production incubated for 2 hrs LC-MS-/MS analysis; type: cell-free
[16] = Cmax in mouse at 10 mg/kg, po; type: ADME, organism-based; set-up: dose 10 mg/kg, route oral; details: in vivo
[17] = molecular target: Lysophosphatidic acid receptor 2 (Homo sapiens, UniProt Q9HBW0); assay: Inhibition of LPAR2 (unknown origin)
Lysophosphatidic acid receptor 2, sequence (Q9HBW0 whole entry): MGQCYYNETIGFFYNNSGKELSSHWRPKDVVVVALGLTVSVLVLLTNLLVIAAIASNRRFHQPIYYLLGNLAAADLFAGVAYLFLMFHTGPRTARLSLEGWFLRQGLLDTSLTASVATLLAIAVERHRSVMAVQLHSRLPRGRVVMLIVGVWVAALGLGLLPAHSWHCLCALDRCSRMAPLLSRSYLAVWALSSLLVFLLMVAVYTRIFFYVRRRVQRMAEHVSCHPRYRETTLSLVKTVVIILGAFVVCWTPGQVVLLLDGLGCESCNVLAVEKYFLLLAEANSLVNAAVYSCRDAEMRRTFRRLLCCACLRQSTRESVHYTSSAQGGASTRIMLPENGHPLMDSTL

[18] = Clearance in dog at 1 mg/kg, iv; type: ADME, organism-based, Canis lupus familiaris; details: in vivo
Mus musculus [19] = assay: Anti-fibrotic activity in C57BL/6 mouse model of bleomycin-induced lung fibrosis assessed as reduction in hydroxyproline levels at 100 to 300 mg/kg, po BID for 21 days dosed 7 days after bleomycin treatment; type: functional, organism-based; method in brief: as §1
[20] = molecular target: T2, Voltage-gated inwardly rectifying potassium channel KCNH2; assay: Inhibition of human ERG by manual patch clamp assay
[21] = Half life in rat at 1 mg/kg, iv; type: ADME, organism-based; details: in vivo
[22] = Clearance in rat at 1 mg/kg, iv; type: ADME, organism-based; details: in vivo
Cytochrome P450 2C19 = Cytochrome P450 2C19 (Homo sapiens, UniProt P33261); assay: Inhibition of CYP2C19 (unknown origin); type: ADME
Cytochrome P450 2C19, sequence (P33261 whole entry): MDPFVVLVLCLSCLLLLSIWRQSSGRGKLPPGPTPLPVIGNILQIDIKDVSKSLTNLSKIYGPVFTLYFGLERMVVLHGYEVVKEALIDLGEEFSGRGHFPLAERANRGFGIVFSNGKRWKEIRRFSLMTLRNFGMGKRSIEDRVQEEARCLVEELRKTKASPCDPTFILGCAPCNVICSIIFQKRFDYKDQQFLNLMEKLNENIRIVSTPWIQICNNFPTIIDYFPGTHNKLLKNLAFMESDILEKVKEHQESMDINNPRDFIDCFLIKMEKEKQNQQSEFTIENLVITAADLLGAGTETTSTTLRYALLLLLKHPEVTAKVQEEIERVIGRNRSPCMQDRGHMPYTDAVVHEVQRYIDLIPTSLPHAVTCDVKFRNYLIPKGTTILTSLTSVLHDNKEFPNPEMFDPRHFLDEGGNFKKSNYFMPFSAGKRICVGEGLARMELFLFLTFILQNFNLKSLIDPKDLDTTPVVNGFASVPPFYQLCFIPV

[23] = molecular target: T3, Ectonucleotide pyrophosphatase/phosphodiesterase family member 1 (Homo sapiens, UniProt P22413); assay: Inhibition of ENPP1 (unknown origin)
T3 sequence (P22413 whole entry): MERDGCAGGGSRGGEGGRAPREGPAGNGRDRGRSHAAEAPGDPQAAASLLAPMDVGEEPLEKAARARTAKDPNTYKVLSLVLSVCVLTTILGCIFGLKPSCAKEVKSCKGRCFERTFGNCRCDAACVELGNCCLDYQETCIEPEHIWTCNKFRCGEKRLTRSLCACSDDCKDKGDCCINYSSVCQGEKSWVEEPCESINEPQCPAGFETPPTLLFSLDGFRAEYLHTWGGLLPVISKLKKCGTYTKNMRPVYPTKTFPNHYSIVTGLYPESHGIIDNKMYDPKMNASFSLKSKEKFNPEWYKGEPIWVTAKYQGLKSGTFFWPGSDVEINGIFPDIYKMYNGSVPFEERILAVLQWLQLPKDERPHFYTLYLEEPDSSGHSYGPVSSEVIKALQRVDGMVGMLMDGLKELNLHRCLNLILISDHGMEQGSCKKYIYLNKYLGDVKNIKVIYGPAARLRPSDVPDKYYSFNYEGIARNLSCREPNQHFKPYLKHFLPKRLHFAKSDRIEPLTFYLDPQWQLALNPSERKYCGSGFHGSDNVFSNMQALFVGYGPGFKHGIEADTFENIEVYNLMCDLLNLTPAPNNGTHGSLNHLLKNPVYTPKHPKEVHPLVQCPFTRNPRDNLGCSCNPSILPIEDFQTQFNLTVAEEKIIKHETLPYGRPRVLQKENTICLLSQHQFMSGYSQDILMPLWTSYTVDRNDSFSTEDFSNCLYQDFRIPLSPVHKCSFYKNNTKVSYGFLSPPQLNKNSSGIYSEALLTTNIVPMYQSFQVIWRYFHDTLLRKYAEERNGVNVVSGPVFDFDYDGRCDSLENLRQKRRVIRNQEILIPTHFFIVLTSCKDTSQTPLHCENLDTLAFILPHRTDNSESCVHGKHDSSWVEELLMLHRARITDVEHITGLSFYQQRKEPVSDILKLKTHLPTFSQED

Mus musculus [24] = assay: Anti-fibrotic activity in C57BL/6 mouse model of bleomycin-induced lung fibrosis assessed as reduction in hydroxyproline levels at 100 to 300 mg/kg, po BID dosed until day 21 starting one day prior to bleomycin treatment; type: functional, organism-based; method in brief: as §2

CC(C)[C@@H](NC(=O)c1cc(C(F)(F)F)ccc1F)C(=O)N1CCC2(CC1)C(=O)N(C)C(=O)N2c1ccc2[nH]ncc2c1
half-life [1]: 2.5 h | half-life [2]: 4.1 h | half-life [3]: 1.8 h | Vd [4]: 0.655 L/kg | half-life [5]: 8.88 h | half-life [6]: 4.2 h | bioavailability [7]: 81% | IC50 (Cytochrome P450 2D6): > 50 µM | IC50 [8]: > 10 µM | Cmax [9]: 374 ng/mL | Activity (Mus musculus [10]): inactive | fraction unbound [11]: 0.273 | IC50 [12]: > 10 µM | AUC(0-t) [13]: 2590 ng·h/mL | minimal effective dose (Mus musculus [14]): 30 mg/kg | IC50 (Cytochrome P450 2C9): 10.4 µM | IC50 [15]: > 50 µM | Ratio IC50 (Autotaxin): 20 | Cmax [16]: 744 ng/mL | IC50 [17]: > 10 µM | clearance [18]: 7.96 mL/min/kg | Activity (Mus musculus [19]): Active | IC50 [20]: > 50 µM | half-life [21]: 1.5 h | clearance [22]: 36 mL/min/kg | IC50 (Cytochrome P450 2C19): 46 µM | IC50 [23]: > 10 µM | Activity (Mus musculus [24]): Active
